# Assays:
# [1] = molecular target: Histone deacetylase 1 (Homo sapiens, UniProt Q13547); experiment: Inhibition of human recombinant FLAG-tagged HDAC1 expressed in baculovirus
# Procedure, shortened: (§1)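 Enzyme preincubated with inhibitor 10 min at ambient temperature in 25 mM Hepes pH 8.0, 137 mM NaCl, 1 mM MgCl₂, 2.7 mM KCl. Coumarin-labeled acetyl-lysine substrate then added, incubated at 37 °C. Quenched with trypsin (1 mg/mL final) and TSA (1 μM final). Fluorescence read; IC50 from dose–response curves. Values are means of at least two experiments.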
# [2] = molecular target: T1, Protein deacetylase HDAC6 (Homo sapiens, UniProt Q9UBN7); experiment: Inhibition of human recombinant His-tagged HDAC6 expressed in baculovirus; procedure, shortened: as §1
# T1 sequence (Q9UBN7 whole entry): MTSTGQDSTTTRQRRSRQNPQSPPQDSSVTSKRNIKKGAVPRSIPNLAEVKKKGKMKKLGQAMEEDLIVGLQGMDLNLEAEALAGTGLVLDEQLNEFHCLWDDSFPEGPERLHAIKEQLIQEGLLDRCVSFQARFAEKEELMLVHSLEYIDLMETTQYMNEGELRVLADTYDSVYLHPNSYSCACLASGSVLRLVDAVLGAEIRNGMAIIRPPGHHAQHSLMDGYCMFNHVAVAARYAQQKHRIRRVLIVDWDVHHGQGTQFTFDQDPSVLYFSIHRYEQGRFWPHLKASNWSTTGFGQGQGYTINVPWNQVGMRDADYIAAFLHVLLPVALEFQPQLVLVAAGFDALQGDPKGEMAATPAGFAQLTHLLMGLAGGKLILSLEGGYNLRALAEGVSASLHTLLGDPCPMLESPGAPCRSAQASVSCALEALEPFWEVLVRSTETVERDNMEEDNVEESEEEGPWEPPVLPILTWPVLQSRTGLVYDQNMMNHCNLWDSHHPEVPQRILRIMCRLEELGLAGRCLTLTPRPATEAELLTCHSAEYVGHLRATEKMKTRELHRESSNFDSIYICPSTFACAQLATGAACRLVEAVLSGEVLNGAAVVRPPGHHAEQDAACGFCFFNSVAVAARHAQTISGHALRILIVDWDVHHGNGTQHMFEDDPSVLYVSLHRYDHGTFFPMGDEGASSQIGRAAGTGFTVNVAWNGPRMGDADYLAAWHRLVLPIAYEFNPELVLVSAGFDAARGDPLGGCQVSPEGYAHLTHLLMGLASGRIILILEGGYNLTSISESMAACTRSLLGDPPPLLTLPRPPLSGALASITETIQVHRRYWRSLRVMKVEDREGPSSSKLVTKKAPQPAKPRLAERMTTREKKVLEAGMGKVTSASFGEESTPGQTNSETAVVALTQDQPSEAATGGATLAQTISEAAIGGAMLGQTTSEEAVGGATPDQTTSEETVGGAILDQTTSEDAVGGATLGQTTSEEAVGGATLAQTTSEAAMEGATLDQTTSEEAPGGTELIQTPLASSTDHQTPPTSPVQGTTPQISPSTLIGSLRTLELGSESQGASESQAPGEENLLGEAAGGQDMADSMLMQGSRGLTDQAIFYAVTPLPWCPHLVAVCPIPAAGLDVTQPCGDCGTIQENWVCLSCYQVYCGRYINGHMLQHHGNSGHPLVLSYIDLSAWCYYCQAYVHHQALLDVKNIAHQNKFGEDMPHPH
# [3] = molecular target: Histone deacetylase; experiment: Inhibition of HDAC in HEK293T cells by whole cell assay; assay type: cell-based, Homo sapiens; details: hek-293t
# Procedure, shortened: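 Cultured 293T cells exposed to inhibitors for 16 h, then given the membrane-permeable substrate Boc-Ac-Lys-AMC for 90 min at 37 °C. Quenched with trypsin (1 mg/mL final) and TSA, then lysed in 1% NP-40. Fluorescence read at Ex 360/Em 470 nm; IC50 reported. Values are means of at least two experiments.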
# [4] = Clearance in iv dosed rat; assay type: ADME, organism-based; details: in vivo
# [5] = Oral bioavailability in rat; assay type: ADME, organism-based; details: in vivo
# [6] = Clearance in dog; assay type: ADME, organism-based, Canis lupus familiaris; details: in vivo
# [7] = Volume of distribution at steady state in rat; assay type: ADME, organism-based; details: in vivo, read-out: Vdss
# [8] = Half life in rat; assay type: ADME, organism-based; details: in vivo
# [9] = Half life in dog; assay type: ADME, organism-based, Canis lupus familiaris; details: in vivo
# [10] = tested on: Plasma; experiment: Metabolic stability in rat plasma; assay type: ADME, cell-free
# [11] = Bioavailability in dog; assay type: ADME, organism-based, Canis lupus familiaris; details: in vivo
# [12] = tested on: Plasma; experiment: Metabolic stability in human plasma; assay type: ADME, cell-free
# [13] = molecular target: Histone deacetylase; experiment: Inhibition of HDAC in T24 cells assessed as alpha-tubulin acetylation; details: Homo sapiens
# [14] = molecular target: Histone deacetylase; experiment: Inhibition of HDAC in T24 cells assessed as histone H3 acetylation; details: Homo sapiens
# [15] = Metabolic stability in rat plasma assessed as compound remaining after 1 hr; assay type: ADME, cell-free; details: read-out: Activity
# Procedure, shortened: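 Compound kept in rat plasma at 37 °C for 1 h; percentage of intact compound remaining was measured.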
# [16] = species on record: Homo sapiens; experiment: Selectivity for ratio of IC50 for human recombinant HDAC1 to IC50 for human recombinant HDAC6
# Procedure, shortened: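 HDAC1 and HDAC6 were each preincubated with compound for 10 min at ambient temperature in 25 mM Hepes pH 8.0, 137 mM NaCl, 1 mM MgCl2, 2.7 mM KCl. A coumarin-labeled acetyl-lysine substrate was then added at 37 °C. Reactions were quenched with trypsin (1 mg/mL final) plus TSA, and fluorescence was read. IC50s came from dose-response curves, as means of at least two experiments. The ratio is HDAC1 IC50 over HDAC6 IC50.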
# Sequence of Histone deacetylase 1 (Q13547 whole entry): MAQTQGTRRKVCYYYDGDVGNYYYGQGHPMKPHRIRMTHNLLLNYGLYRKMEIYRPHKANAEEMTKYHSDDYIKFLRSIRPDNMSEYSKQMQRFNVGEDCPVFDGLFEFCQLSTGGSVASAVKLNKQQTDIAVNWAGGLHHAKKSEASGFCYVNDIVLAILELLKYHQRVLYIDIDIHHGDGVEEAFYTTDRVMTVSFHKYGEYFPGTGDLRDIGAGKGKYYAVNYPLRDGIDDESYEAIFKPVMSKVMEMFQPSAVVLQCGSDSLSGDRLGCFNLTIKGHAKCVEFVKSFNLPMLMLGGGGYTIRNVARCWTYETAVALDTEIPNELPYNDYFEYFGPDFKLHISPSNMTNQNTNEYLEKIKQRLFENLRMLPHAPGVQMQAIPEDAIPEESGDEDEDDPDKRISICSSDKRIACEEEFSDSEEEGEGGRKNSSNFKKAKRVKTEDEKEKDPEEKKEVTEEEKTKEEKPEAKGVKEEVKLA
IC50 [1] [nM],IC50 [2] [nM],IC50 [3] [nM],SMILES,further results
520,1400,3200,CC(C)c1ccc(-c2csc(NC(=O)[C@H](CCCCNS(N)(=O)=O)NC(=O)OCc3ccccc3)n2)cc1,
3200,1800,9900,NS(=O)(=O)NCCCC[C@H](NC(=O)OCc1ccccc1)c1nnc(-c2ccccc2)o1,
> 10000,1700,> 50000,NS(=O)(=O)NCCCC[C@H](NC(=O)OCc1ccccc1)c1nc(-c2ccc(F)cc2)no1,
4500,190,19000,NS(=O)(=O)NCCCC[C@H](NC(=O)OCc1ccccc1)C(=O)Nc1nc2ccccc2s1,
1400,520,38000,NS(=O)(=O)NCCCC[C@H](NS(=O)(=O)Cc1ccccc1)C(=O)Nc1nc(-c2ccccc2)cs1,
200,480,620,NS(=O)(=O)NCCCC[C@H](NC(=O)OCc1ccccc1)c1nc2cc(-c3cccs3)ccc2[nH]1,clearance [4]: 6.83 mL/min/kg; bioavailability [5]: 0.5%; clearance [6]: 8.5 mL/min/kg; Vd [7]: 0.03 L/kg; half-life [8]: 1.2 h; half-life [9]: 5.7 h; Stability [10]: Stable; bioavailability [11]: 6%; Stability [12]: Stable
290,410,2200,NS(=O)(=O)NCCCC[C@H](NC(=O)OCc1ccccc1)c1c[nH]c(-c2ccccc2)n1,
2400,320,6400,NS(=O)(=O)NCCCC[C@H](NC(=O)OCc1ccccc1)c1n[nH]c(-c2ccccc2)n1,
1500,600,18000,NS(=O)(=O)NCCCC[C@H](NC(=O)OCc1cccnc1)C(=O)Nc1nc(-c2ccccc2)cs1,
> 10000,4100,> 50000,NS(=O)(=O)NCCCC[C@H](NC(=O)OCc1ccccc1)C(=O)Nc1nccs1,
460,420,3200,COc1cccc(-c2csc(NC(=O)[C@H](CCCCNS(N)(=O)=O)NC(=O)OCc3ccccc3)n2)c1,
500,480,,COc1ccc(-c2nc([C@H](CCCCNS(N)(=O)=O)NC(=O)OCc3ccccc3)cs2)cc1,
390,890,180,CN(C)CCOc1ccc(-c2nc([C@H](CCCCNS(N)(=O)=O)NC(=O)OCc3ccccc3)cs2)cc1,clearance [4]: 38.3 mL/min/kg; bioavailability [5]: 0.5%; Vd [7]: 0.78 L/kg; half-life [8]: 1.6 h
150,250,4900,NS(=O)(=O)NCCCC[C@H](NC(=O)OCc1ccccc1)C(=O)Nc1nc(-c2ccc(Cl)cc2)cs1,
2900,100,9500,NS(=O)(=O)NCCCC[C@H](NC(=O)OCc1ccccc1)c1nc2ccccc2[nH]1,
> 10000,580,> 50000,CCOC(=O)c1csc(NC(=O)[C@H](CCCCNS(N)(=O)=O)NC(=O)OCc2ccccc2)n1,

IC50 [1] [nM],IC50 [2] [nM],IC50 [3] [nM],SMILES,further results
850,450,7200,NS(=O)(=O)NCCCC[C@H](NC(=O)OCc1ccccc1)C(=O)Nc1nc(-c2ccccc2)c(-c2ccccc2)s1,
3600,840,9100,CC(C)(C)c1csc(NC(=O)[C@H](CCCCNS(N)(=O)=O)NC(=O)OCc2ccccc2)n1,
570,530,6800,NS(=O)(=O)NCCCC[C@H](NC(=O)OCc1ccc(Cl)cc1)C(=O)Nc1nc(-c2ccccc2)cs1,
2500,200,17000,CCOC(=O)N[C@@H](CCCCNS(N)(=O)=O)C(=O)Nc1nc(-c2ccccc2)cs1,
> 10000,1100,> 50000,N[C@@H](CCCCNS(N)(=O)=O)C(=O)Nc1nc(-c2ccccc2)cs1,
2300,560,> 50000,NS(=O)(=O)NCCCC[C@H](NC(=O)Nc1ccccc1)C(=O)Nc1nc(-c2ccccc2)cs1,
64,1200,590,COc1ccc2[nH]c(C)c(CC(=O)N[C@@H](CCCCNS(N)(=O)=O)C(=O)Nc3nc(-c4ccccc4)cs3)c2c1,
,,2300,NS(=O)(=O)NCCCC[C@H](NC(=O)OCc1ccccc1)C(=O)Nc1nc(-c2ccccc2)cs1,clearance [4]: 41.7 mL/min/kg; EC50 [13]: 600 nM; bioavailability [5]: 4.9%; EC50 [14]: 700 nM; Vd [7]: 0.02 L/kg; half-life [8]: 0.025 h; remaining at 1 h [15]: 3%
350,370,29000,NS(=O)(=O)NCCCC[C@H](NC(=O)NCc1ccc(F)cc1)C(=O)Nc1nc(-c2ccccc2)cs1,
4900,1200,12000,NS(=O)(=O)NCCCC[C@H](NC(=O)OCc1ccccc1)c1nc(-c2ccccc2)cs1,
790,400,5800,NS(=O)(=O)NCCCC[C@H](NC(=O)OCc1ccccc1)c1csc(-c2ccccc2)n1,Ratio IC50 [16]: 2
4300,2000,> 50000,Cn1nc([C@H](CCCCNS(N)(=O)=O)NC(=O)OCc2ccccc2)nc1-c1ccccc1,
120,200,530,COc1ccc(-c2csc(NC(=O)[C@H](CCCCNS(N)(=O)=O)NC(=O)OCc3ccccc3)n2)cc1,
350,280,3600,NS(=O)(=O)NCCCC[C@H](NC(=O)OCc1cccc(Cl)c1)C(=O)Nc1nc(-c2ccccc2)cs1,
700,150,6100,NS(=O)(=O)NCCCC[C@H](NC(=O)Cc1ccccc1)C(=O)Nc1nc(-c2ccccc2)cs1,

# — ChEMBL document CHEMBL1153367, “Synthesis and evaluation of lysine derived sulfamides as histone deacetylase inhibitors” (Bioorg Med Chem Lett, 2009)
